# Assay: Toxicity liver stage against HepG2, at 10uM
# Format: cell-based
# Set-up: test concentration 10 uM, cell line HepG2-A16-CD81EGFP
# Conditions: human, HepG2-A16-CD81EGFP cells; read-out: INHIBITION
# Summary of the method: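 Uninfected HepG2-A16-CD81EGFP cells, 3 × 10^3 per well, 1536-well, plated on prespotted compound at 10 μM final, parasite-free screening media added to match infected plates; puromycin 10 μM positive, DMSO 0.5% negative; run in parallel with 48 h PbLuc assay at 37 °C, 5% CO2; viability by CellTiter-Glo luminescence, normalized to controls.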
row,Compound,cytotoxicity at 10 µM [%]
1,CC1CCCN(Cc2csc(-c3ncccn3)n2)CC1 (stereo not drawn),2.73
2,CNC(=O)C1CCC2(CCN(c3ncc(C)cn3)CC2)CO1 (stereo not drawn),-4.66
3,Cc1cc(=O)n(C)cc1NC(=O)Cc1cccc(Cl)c1,-12.8
4,CC(C)CNC(=O)c1cn(-c2ccccn2)c(=O)c2ccccc12,0.318
5,Cc1ccc2c(c1)[C@@H](CC(=O)N1CCN(C)CC1)CCO2,-11.1
6,CN(C)C(=O)C1CN(Cc2ccccc2)CCN(S(C)(=O)=O)C1 (stereo not drawn),-5.43
7,O=C(Cn1nc(C(F)(F)F)c(Br)c1C1CC1)N1CCOCC1,-0.614
8,CN1CCCC2(CCN(C(=O)Cc3cc4c(cc3Cl)OCCO4)C2)C1=O (stereo not drawn),10.1
9,COc1ccc(C[C@H]2CNCC[C@H]2OC)cc1,1.76
10,CCOCCn1nc(C)cc1C(=O)N1C[C@@H](C)[C@](O)(C2CC2)C1,-3.9
11,CCc1nc(CN2CCCN(C(=O)C(CC)OC)CC2)cs1 (stereo not drawn),-15.8
12,CCc1cn[nH]c1C1CCCN(C(=O)c2noc(C)c2COC)C1 (stereo not drawn),-1.67
13,Cc1[nH]c(=O)sc1S(=O)(=O)N1CCCC1C(=O)NC1CC1 (stereo not drawn),5.36
14,CN(C)c1ccc(C(=O)N2CCCc3cc(OC(F)(F)F)ccc32)cn1,-45.9
15,CCc1nc2n(n1)CC(Nc1nc(C)cc(N(C)C)n1)CC2 (stereo not drawn),5.02
16,O=C(O)c1c(Cl)ncn1-c1ccccc1,-2.34
17,Cn1ccc2c(C(=O)NCCCS(C)(=O)=O)cccc21,-0.915
18,COC(=O)N1CCC(Nc2cccc(F)c2C#N)CC1,18.1
19,CCN1CCN(c2ccc(CNC(=O)c3ccc(Cl)o3)cn2)CC1,-0.433
20,CCN(Cc1ccncc1)c1nc(C)nc2oc(C)nc12,-50.6
21,COCCN(Cc1ccco1)Cc1nc(-c2ccccc2C)no1,6.72

row,Compound,cytotoxicity at 10 µM [%]
1,COc1cccc(OCC2CCCN(C(=O)CCCn3cccn3)C2)c1 (stereo not drawn),8.12
2,CC(C)c1nc(CN(C)C2CCN(CCc3ccncc3)C2)no1 (stereo not drawn),-28.4
3,CN(CCCNC(=O)C1CCc2cn[nH]c2C1)c1ccccc1 (stereo not drawn),-5.19
4,O=C(CSc1nc2c(cnn2CCO)c(=O)[nH]1)NC1CCCCC1,-8.07
5,Cc1cc(C)c(C(=O)N2CCOCC2c2c(C)nn(C)c2C)o1 (stereo not drawn),-2.48
6,Cc1ccc(-n2cc(C(=O)N3CCCC(n4cccn4)C3)nn2)cc1 (stereo not drawn),-20.3
7,COc1c(C2CCCN2C(=O)c2ccc(C#N)c(C)n2)c(C)nn1C (stereo not drawn),-8.45
8,CC1(c2nccs2)CCN(C(=O)CC2CCOCC2)CC1,-0.29
9,Cc1nc(N2CCC(O)(c3ccccc3)CC2)c2c(C)nn(C)c2n1,1.22
10,CN[C@@H]1CCC[C@@H](Oc2ccccc2Oc2ccc(C)cc2)[C@@H]1O,-14.2
11,COc1cccc(OC)c1OCCN1C(=O)CCNC1=O,-7.89
12,CCN(Cc1noc(C(C)C)n1)Cc1ccc(C#N)cc1F,-2.48
13,CCC(CC)C(=O)N(C)CC(=O)Nc1ccc(Br)cn1,-11.2
14,COCC(O)CN(C)C(=O)c1cccc(-c2csc(C)n2)c1 (stereo not drawn),-3.04
15,Cc1ocnc1C(=O)N1CCCN(Cc2cscn2)CC1,-7.22
16,CCn1nc(C)c2nc(C(C)C)nc(NC)c21,7.19
17,COCCNc1ccc(CC2CCCN(Cc3c[nH]cn3)C2)nn1 (stereo not drawn),-2.7
18,Cc1nc(CN(C)Cc2cn[nH]c2-c2ccc(F)cc2)c[nH]1,-17.8
19,Cc1cc(C)n(CC(C)NC(=O)C2(c3ccc(F)cc3)CC2)n1 (stereo not drawn),11.5
20,CCCc1nccn1CCn1cnc2ccsc2c1=O,0.0394
21,COc1ncnc2c1CCN(Cc1cccc(C)n1)CC2,-146

row,Compound,cytotoxicity at 10 µM [%]
1,COc1ccc(C(=O)NCCCC2(C3OCCO3)CCOCC2)cc1,3.05
2,O=S(=O)(Nc1nccs1)c1cc(Cl)cc2c1OCC2,-2.19
3,Cc1cnn(CC2CC2)c1NC(=O)c1cccnc1O,6.62
4,O=C(COCC(F)(F)F)Nc1nncs1,5.79
5,Cc1cc(C)n(C2CN(CC(O)Cn3cccn3)C2)n1 (stereo not drawn),-5.09
6,Cc1nnc(SCc2ccccn2)s1,-9.13
7,O=C(Cc1ccc(O)cc1)N1CCCC(O)(CN2CCOCC2)CC1 (stereo not drawn),-1.45
8,c1ccc2cc(OCCN3CCOC(Cn4cncn4)C3)ccc2c1 (stereo not drawn),4.6
9,Cc1noc(C)c1CN1CC2(CCN(Cc3c[nH]cn3)CC2)CC1=O,8.62
10,O=C1C[C@@H]2CC[C@H](CN1)N2C(=O)Cc1ccsc1,1.6
11,CN(CC1(CO)CCOCC1)[C@@H]1c2ccccc2C2(CCNCC2)[C@H]1O,-6.87
12,CN(C)C(=O)N1CCC2(CC1)CNc1ccc(F)cc12,8.88
13,CC(Cn1cccn1)NCc1nc(-c2ccco2)no1 (stereo not drawn),-2.66
14,O=C1CCC2(CCCN(C(=O)c3ncc[nH]3)C2)CN1CCc1c[nH]cn1 (stereo not drawn),-2.47
15,O=S(=O)(NCCN1CCOCC1)c1cncc(Cl)c1,2.77
16,COCc1noc(-c2ccc(N(C)Cc3cc(C)no3)nc2)n1,-17.2
17,CCCc1ccc(CN2CCN(C(=O)NCC)[C@H]3CS(=O)(=O)C[C@H]32)o1,2.71
18,O=C(CC1CC1)N1CCCC2(CCC(=O)N2CC2CC2)CC1 (stereo not drawn),0.964
19,CCc1ccccc1Nc1noc2c1CN(C(=O)C1CCCO1)CC2 (stereo not drawn),-9.9
20,Cn1cc(CN2CCCC23CCN(C(=O)c2cccs2)CC3)cn1,2.17
21,Fc1cccc(CNCC2OCCc3cn(CC4CCOCC4)nc32)c1 (stereo not drawn),-77.1

row,Compound,cytotoxicity at 10 µM [%]
1,Cc1ccc(C(=O)N(C2CC2)C2CC(=O)NC2=O)cc1F (stereo not drawn),-7.33
2,O=C(NCCN1CCOCC1)c1ccn(-c2ccc3ccccn23)n1,-0.735
3,Cc1cc(N(C)Cc2cc(C(C)(C)C)n[nH]2)nc(-c2cccnc2)n1,19.9
4,Cc1nc(C2CCCN(C(=O)CCn3ccccc3=O)C2)no1 (stereo not drawn),-9.35
5,O=C(CN1CCOCC1)N1CCC2(CCCN(C3CCOCC3)C2=O)C1 (stereo not drawn),-129
6,O=C(CCCOCc1ccccc1)N1CCCC1c1ccccn1 (stereo not drawn),-14.4
7,O=C(Cc1ccccn1)N1CCC2(CC1)CN(CC1CC1)C(=O)CO2,7.43
8,Cc1cc(C)nc(NCc2cc3n(n2)CCCN(C(=O)C2CCC2)C3)n1,-120
9,Cc1cc(OCC(O)c2nc3c([nH]2)CC(C)(C)CNC3=O)ccc1Cl (stereo not drawn),-1.57
10,CCOCCCC(=O)Nc1c(-c2ccc(F)cc2)ncn1C,-9.19
11,COc1cc(C)nc(N2CCN(C(=O)CCc3ccco3)CC2)n1,7.92
12,CS(=O)(=O)N1CCN(C(=O)CCC2CCCO2)CC1 (stereo not drawn),0.815
13,CNC(=O)C(C)(C)N1CCC[C@H]1C(=O)NCCN1CCOCC1,3.29
14,COc1ccccc1Oc1ncccc1CNC(=O)[C@@H](N)CCO,-17.5
15,O=C(NCCOc1ccc(Cl)cn1)Nc1ccccn1,9.05
16,Cc1noc(C)c1CN(C)Cn1nccc1-c1cccnc1,-0.532
17,Cc1nc2c(c(=O)n1C)CN(C(=O)C1CCN(C(=O)C3CCC3)CC1)C2,-3.54
18,O=C(Cc1cccnc1)N1CCCC2(CCN(CC3CCOCC3)C2)C1 (stereo not drawn),2
19,O=C(CN1CCC(c2cccc(F)c2)C1)NCc1ccco1 (stereo not drawn),-7.88
20,CN1CCN(CC2CC2)C(=O)c2cnc(N3CCC(CO)CC3)nc21,-3.14

# Reference: ChEMBL document CHEMBL4513216, “Probing the Open Global Health Chemical Diversity Library for Multistage-Active Starting Points for Next-Generation Antimalarials” (ACS Infect Dis, 2020)
